In ChEMBL document CHEMBL3779840, “Discovery of 2-((3-Amino-4-methylphenyl)amino)-N-(2-methyl-5-(3-(trifluoromethyl)benzamido)phenyl)-4-(methylamino)pyrimidine-5-carboxamide (CHMFL-ABL-053) as a Potent, Selective, and Orally Available BCR-ABL/SRC/p38 Kinase Inhibitor for Chronic Myeloid Leukemia” (J Med Chem, 2016):
Activity calls are given as the source filed them. No cut-off for these calls is given here.

Assays:
Mus musculus = test: Toxicity in nu/nu mouse xenografted with K562 cells assessed as decrease in body weight at 25 and 50 mg/kg/day, qd administered through oral gavage for 16 days measured every day during compound dosing; format: organism-based; conditions: in vivo, 384 h
Procedure, shortened: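 Female nu/nu mice carrying established K562 xenografts received oral treatment once daily at 25.0 or 50.0 mg/kg/d, or vehicle, starting when tumours reached 200 to 400 mm3. There were 5 animals per group and dosing lasted 16 days. Body weight was expressed relative to initial weight (set as 100%), and mortality was recorded. Data are given as mean ± SEM.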

[1] = target: Tyrosine-protein kinase ABL1 (Homo sapiens, UniProt P00519); test: Inhibition of full length recombinant human ABL1 expressed in Baculovirus expression system
Chain of Tyrosine-protein kinase ABL1 (P00519 whole entry): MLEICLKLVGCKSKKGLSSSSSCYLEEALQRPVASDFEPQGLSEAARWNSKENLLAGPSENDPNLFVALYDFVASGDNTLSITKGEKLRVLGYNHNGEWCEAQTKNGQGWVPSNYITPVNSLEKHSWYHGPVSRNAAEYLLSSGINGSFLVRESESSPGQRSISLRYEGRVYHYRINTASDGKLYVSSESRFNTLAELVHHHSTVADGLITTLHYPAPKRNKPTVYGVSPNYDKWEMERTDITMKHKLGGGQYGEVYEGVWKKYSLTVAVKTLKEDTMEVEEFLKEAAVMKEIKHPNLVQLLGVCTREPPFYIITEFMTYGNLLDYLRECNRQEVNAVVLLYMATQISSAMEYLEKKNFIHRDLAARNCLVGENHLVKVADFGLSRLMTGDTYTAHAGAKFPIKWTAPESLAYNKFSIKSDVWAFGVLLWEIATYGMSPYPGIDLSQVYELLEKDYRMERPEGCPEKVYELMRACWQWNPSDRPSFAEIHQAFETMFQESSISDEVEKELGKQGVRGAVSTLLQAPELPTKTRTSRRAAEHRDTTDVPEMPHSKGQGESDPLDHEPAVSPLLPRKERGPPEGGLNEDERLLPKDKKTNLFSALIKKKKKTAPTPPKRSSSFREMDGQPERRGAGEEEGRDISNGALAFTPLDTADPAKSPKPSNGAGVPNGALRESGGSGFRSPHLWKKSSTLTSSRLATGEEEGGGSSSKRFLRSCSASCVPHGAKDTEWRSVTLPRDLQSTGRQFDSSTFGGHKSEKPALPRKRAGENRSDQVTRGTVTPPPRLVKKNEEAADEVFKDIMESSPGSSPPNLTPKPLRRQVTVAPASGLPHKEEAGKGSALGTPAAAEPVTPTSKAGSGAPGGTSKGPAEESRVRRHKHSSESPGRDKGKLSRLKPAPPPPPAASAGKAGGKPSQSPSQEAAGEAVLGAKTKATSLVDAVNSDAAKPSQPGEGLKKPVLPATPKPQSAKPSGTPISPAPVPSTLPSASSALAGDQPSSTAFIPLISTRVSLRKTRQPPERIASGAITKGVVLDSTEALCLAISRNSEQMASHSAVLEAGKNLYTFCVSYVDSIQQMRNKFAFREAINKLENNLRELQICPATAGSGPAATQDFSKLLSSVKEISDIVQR
Procedure, shortened: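 IC50 values were determined with the Invitrogen SelectScreen biochemical kinase assay.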

[2] = target: T1, Epithelial discoidin domain-containing receptor 1 (Homo sapiens, UniProt Q08345); test: Inhibition of GST-tagged human DDR1 (440 to 876 residues) expressed in Baculovirus expression system
T1 sequence (Q08345 whole entry, the tested form may be a part): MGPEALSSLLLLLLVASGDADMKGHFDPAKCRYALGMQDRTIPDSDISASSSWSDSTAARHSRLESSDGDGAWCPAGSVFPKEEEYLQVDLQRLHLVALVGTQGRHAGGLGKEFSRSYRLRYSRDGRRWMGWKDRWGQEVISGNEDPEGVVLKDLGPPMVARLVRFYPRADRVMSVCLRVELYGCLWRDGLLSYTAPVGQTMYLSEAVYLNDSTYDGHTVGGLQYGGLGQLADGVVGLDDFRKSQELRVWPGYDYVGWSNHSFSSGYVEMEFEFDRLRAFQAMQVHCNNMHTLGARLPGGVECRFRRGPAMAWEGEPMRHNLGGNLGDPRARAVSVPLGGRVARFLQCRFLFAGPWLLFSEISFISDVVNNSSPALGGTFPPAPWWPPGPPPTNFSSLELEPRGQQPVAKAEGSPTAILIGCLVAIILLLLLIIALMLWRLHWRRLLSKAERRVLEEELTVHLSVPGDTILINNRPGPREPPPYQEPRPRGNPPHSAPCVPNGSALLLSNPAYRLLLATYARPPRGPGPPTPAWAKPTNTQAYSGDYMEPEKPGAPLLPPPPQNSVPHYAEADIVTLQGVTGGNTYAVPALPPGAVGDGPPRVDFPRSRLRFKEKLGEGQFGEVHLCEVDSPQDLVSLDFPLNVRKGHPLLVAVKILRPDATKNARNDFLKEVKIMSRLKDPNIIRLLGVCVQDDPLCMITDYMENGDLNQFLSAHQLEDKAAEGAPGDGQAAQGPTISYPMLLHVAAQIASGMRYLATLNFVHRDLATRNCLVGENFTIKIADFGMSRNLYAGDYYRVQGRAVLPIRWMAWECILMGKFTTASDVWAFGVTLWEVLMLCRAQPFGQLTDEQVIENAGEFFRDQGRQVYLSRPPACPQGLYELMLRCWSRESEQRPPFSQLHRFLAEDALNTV

[3] = target: T2, Bcr/Abl fusion protein (Homo sapiens) (UniProt P00519+P11274); test: Inhibition of BCR/ABL autophosphorylation at Y245 site in human KU812 cells at 300 nM after 1 hr by immunoblotting method; format: cell-based
T2 sequence (P00519 whole entry, looked up, the tested form may be a part): as the sequence (P00519 whole entry) above
T2 sequence (P11274 whole entry, looked up, the tested form may be a part): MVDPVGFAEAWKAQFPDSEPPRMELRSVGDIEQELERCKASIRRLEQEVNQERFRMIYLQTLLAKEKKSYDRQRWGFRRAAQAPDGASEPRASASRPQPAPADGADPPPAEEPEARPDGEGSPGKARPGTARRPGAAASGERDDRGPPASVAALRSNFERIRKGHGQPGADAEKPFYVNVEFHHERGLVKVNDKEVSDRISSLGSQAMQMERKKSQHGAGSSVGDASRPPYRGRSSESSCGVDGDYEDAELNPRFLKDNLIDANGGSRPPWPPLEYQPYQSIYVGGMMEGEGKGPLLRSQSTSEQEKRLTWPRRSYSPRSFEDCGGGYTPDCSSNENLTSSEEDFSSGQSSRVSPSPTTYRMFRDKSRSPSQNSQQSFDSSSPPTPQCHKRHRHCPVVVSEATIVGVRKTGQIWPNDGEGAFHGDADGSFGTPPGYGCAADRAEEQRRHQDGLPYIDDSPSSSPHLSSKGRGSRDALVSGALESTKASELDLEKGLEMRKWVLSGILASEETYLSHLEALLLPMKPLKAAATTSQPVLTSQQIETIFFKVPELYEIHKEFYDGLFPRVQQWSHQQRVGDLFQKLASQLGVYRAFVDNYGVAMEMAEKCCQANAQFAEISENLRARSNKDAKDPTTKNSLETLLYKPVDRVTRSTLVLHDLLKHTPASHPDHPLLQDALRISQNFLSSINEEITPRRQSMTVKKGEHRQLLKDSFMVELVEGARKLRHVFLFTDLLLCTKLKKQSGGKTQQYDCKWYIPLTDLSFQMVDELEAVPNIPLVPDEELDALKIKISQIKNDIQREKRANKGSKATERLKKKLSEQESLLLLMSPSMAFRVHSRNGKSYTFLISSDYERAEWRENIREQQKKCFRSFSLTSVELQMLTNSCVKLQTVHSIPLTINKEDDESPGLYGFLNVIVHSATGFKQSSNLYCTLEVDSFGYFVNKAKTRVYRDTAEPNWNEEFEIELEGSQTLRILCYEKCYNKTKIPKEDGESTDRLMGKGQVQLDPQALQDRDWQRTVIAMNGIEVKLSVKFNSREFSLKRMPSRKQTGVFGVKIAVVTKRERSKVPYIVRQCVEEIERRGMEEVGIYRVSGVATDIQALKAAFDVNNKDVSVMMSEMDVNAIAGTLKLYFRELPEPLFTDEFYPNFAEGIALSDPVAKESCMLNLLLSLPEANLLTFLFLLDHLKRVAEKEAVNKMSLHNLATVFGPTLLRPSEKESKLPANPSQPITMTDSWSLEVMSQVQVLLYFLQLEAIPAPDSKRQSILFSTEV
Procedure, shortened: (§1)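 KU812, K562 and MEG-01 cells were exposed to compound at the indicated concentrations for 1 h. Whole-cell lysates were then analysed by Western blot for phosphorylated signaling proteins.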

[4] = target: T2, Bcr/Abl fusion protein (Homo sapiens); test: Inhibition of BCR/ABL in human K562 cells assessed as downregulation of Stat5 phosphorylation at […] site after 1 hr by immunoblotting method; format: cell-based; procedure, shortened: as §1
[5] = target: T2, Bcr/Abl fusion protein (Homo sapiens); test: Inhibition of BCR/ABL in human MEG01 cells assessed as downregulation of Stat5 phosphorylation at […] site after 1 hr by immunoblotting method; format: cell-based; conditions: MEG-01; procedure, shortened: as §1
[6] = target: T2, Bcr/Abl fusion protein (Homo sapiens); test: Inhibition of BCR/ABL in human KU812 cells assessed as downregulation of CrkL phosphorylation at […] site after 1 hr by immunoblotting method; format: cell-based; procedure, shortened: as §1
[7] = target: T2, Bcr/Abl fusion protein (Homo sapiens); test: Inhibition of BCR/ABL in human K562 cells assessed as downregulation of ERK phosphorylation at Thr202/Tyr204 site after 1 hr by immunoblotting method; format: cell-based; procedure, shortened: as §1
[8] = target: T3, Mitogen-activated protein kinase 14 (Homo sapiens, UniProt Q16539); test: Inhibition of P38-alpha phosphorylation in human K562 cells at 0.01 to 3 uM after 1 hr by immunoblotting method; format: cell-based; procedure, shortened: as §1
T3 sequence (Q16539 whole entry): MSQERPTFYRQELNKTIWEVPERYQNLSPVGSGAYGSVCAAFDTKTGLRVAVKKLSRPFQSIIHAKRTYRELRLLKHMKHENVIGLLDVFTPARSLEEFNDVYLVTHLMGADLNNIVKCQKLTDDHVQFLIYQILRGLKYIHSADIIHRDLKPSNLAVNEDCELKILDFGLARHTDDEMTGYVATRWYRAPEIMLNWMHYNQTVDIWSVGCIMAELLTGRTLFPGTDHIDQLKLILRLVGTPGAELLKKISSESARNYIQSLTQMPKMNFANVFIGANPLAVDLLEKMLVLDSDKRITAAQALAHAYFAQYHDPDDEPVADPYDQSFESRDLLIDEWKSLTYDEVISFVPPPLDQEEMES

[9] = target: T3, Mitogen-activated protein kinase 14; test: Inhibition of P38-alpha phosphorylation in human MEG01 cells at 0.01 to 3 uM after 1 hr by immunoblotting method; format: cell-based; conditions: MEG-01; procedure, shortened: as §1
[10] = target: T4, Proto-oncogene tyrosine-protein kinase Src (Homo sapiens, UniProt P12931); test: Inhibition of SRC phosphorylation in human K562 cells at 0.01 to 3 uM after 1 hr by immunoblotting method; format: cell-based
T4 sequence (P12931 2-536 limits assumed): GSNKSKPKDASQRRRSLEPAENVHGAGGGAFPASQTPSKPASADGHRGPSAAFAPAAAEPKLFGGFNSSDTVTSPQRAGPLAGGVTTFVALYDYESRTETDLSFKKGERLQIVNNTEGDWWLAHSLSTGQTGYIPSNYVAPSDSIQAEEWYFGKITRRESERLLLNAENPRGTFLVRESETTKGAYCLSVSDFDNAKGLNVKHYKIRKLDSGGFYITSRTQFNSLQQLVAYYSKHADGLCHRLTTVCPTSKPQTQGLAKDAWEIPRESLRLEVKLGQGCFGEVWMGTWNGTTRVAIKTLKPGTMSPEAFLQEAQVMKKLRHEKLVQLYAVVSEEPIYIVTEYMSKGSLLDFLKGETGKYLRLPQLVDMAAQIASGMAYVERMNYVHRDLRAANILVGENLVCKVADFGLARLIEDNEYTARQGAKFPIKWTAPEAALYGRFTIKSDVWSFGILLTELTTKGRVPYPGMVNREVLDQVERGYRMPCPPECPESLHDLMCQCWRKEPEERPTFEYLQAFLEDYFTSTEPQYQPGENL
Procedure, shortened: (§2)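 Cells were treated for 1 h at the indicated concentrations. Whole-cell lysates were then analysed by Western blot for phosphorylation of signalling proteins in the BCR-ABL pathway.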

[11] = target: T4, Proto-oncogene tyrosine-protein kinase Src; test: Inhibition of SRC phosphorylation in human MEG01 cells at 0.01 to 3 uM after 1 hr by immunoblotting method; format: cell-based; conditions: MEG-01; procedure, shortened: as §2
K562 [12] = test: Induction of apoptosis in human K562 cells assessed as increase in cleaved PARP level at 100 nM after 48 hrs by immunoblotting method; format: functional, cell-based
KU812 cell line = test: Induction of apoptosis in human KU812 cells assessed as increase in cleaved caspase3 level at 100 nM after 24 hrs by immunoblotting method; format: functional, cell-based
[13] = Half life in Sprague-Dawley rat at 1 mg/kg, iv; format: ADME, organism-based; conditions: in vivo
[14] = Half life in Sprague-Dawley rat at 10 mg/kg, po; format: ADME, organism-based; conditions: in vivo
[15] = Tmax in Sprague-Dawley rat at 10 mg/kg, po; format: ADME, organism-based; conditions: in vivo
[16] = AUC(0 to t) in Sprague-Dawley rat at 10 mg/kg, po; format: ADME, organism-based; conditions: in vivo
[17] = Apparent volume of distribution in Sprague-Dawley rat at 1 mg/kg, iv; format: ADME, organism-based; conditions: in vivo, read-out: Vd(app)
[18] = Mean residence time (0 to infinity) in Sprague-Dawley rat at 1 mg/kg, iv; format: ADME, organism-based; conditions: in vivo
[19] = Mean residence time (0 to infinity) in Sprague-Dawley rat at 10 mg/kg, po; format: ADME, organism-based; conditions: in vivo
[20] = Oral bioavailability in Sprague-Dawley rat at 10 mg/kg; format: ADME, organism-based; conditions: in vivo
K562 [21] = test: Antiproliferative activity against human K562 cells xenografted in nu/nu mouse at 25 and 50 mg/kg/day, qd administered through oral gavage measured after 16 days by Ki-67 staining-based immunohistochemical analysis; format: functional, organism-based
Procedure, shortened: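 Female nu/nu mice bore established K562 xenografts and received daily oral dosing at 25.0 or 50.0 mg/kg/d, or vehicle, starting when tumors reached 200 to 400 mm3, for 16 days. Groups had 5 animals; data are mean ± SEM. Tumor size and body weight were normalized to initial values, and final tumor weight was recorded. Tumor tissue was stained with HE, Ki-67 and TUNEL.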

[22] = target: Tyrosine-protein kinase Blk (Homo sapiens) (UniProt P51451); test: Inhibition of partial length human wild type BLK expressed in bacterial expression system assessed as residual activity at 1 uM relative to control
[23] = target: Tyrosine-protein kinase Lck (Homo sapiens) (UniProt P06239); test: Inhibition of partial length human wild type LCK expressed in bacterial expression system assessed as residual activity at 1 uM relative to control
Chain of Tyrosine-protein kinase Lck (Homo sapiens) (P06239 2-509 limits assumed): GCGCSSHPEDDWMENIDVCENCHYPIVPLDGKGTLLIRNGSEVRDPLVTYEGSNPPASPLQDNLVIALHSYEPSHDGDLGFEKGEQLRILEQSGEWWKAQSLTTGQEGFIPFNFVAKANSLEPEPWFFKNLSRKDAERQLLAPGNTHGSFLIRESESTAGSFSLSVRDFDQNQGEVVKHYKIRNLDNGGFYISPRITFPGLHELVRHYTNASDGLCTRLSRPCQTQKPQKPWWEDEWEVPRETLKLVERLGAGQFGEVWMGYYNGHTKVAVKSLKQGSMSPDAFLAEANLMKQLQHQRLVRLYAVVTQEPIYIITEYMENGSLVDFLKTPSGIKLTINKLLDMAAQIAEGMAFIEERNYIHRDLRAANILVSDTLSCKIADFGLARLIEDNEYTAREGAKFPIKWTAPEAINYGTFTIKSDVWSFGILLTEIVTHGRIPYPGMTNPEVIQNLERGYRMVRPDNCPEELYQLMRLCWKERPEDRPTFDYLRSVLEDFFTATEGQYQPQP

[24] = target: T2, Bcr/Abl fusion protein (Homo sapiens); conditions: BaF3
[25] = target: T1, Epithelial discoidin domain-containing receptor 1; conditions: BaF3
[26] = tested on: Bcr/Abl fusion protein (Homo sapiens), P00519+P11274 [F317L]; conditions: BaF3
BaF3 = conditions: Homo sapiens
[27] = target: T2, Bcr/Abl fusion protein (Homo sapiens); conditions: BaF3; remark: listed apart in the source

CNc1nc(Nc2ccc(C)c(N)c2)ncc1C(=O)Nc1cc(NC(=O)c2cccc(C(F)(F)F)c2)ccc1C
Activity (Mus musculus): Non-toxic
IC50 [1]: 70 nM
IC50 [2]: 292 nM
inhibition [3]: Active
inhibition [4]: Dose-dependent effect
inhibition [5]: Dose-dependent effect
inhibition [6]: Dose-dependent effect
inhibition [7]: Dose-dependent effect
inhibition [8]: Active
inhibition [9]: Active
inhibition [10]: inactive
inhibition [11]: inactive
Activity (K562 [12]): Active
Activity (KU812 cell line): Active
half-life [13]: 2.82 h
half-life [14]: 4.33 h
Tmax [15]: 1 h
AUC(0-t) [16]: 1720 ng·h/mL
Vd [17]: 6.03 L/kg
MRT inf [18]: 3.1 h
MRT inf [19]: 5.51 h
bioavailability [20]: 24.2%
Activity (K562 [21]): Active
Activity [22]: 0.55%
Activity [23]: 0.3%
GI50 [24]: 7 nM
GI50 [25]: 3300 nM
GI50 [26]: 45 nM
GI50 (BaF3): 73 nM
GI50 [27]: 440 nM
